For 24 compounds, Drug metabolism results are on record in ChEMBL document CHEMBL4219066, “Identification and Mitigation of Reactive Metabolites of 2-Aminoimidazole-Containing Microsomal Prostaglandin E Synthase-1 Inhibitors Terminated Due to Clinical Drug-Induced Liver Injury” (J Med Chem, 2018).

A short description of series [1]: In vivo drug level in human plasma treated with LY3031207 by HPLC-MS analysis. In kind it is ADME, organism-based.
Series [2] in a line: Drug level in rat hepatocytes treated with LY3031207 at 2 uM after 4 hrs by LC-MS/MS analysis. In kind it is ADME, cell-based, Hepatocyte.
Series [3] can be described thus: Drug level in dog hepatocytes treated with LY3031207 at 2 uM after 4 hrs by LC-MS/MS analysis. In kind it is ADME, cell-based, Canis lupus familiaris, Hepatocyte.
Series [4] can be described thus: Drug level in human hepatocytes treated with LY3031207 at 2 uM after 4 hrs by LC-MS/MS analysis. In kind it is ADME, cell-based, Hepatocyte.
A short description of series [5]: In vivo drug level in human urine treated with LY3031207 by HPLC-MS analysis. In kind it is ADME, organism-based.
Series [6] can be described thus: In vivo drug level in human plasma treated with LY3023703 by HPLC-MS analysis. In kind it is ADME, organism-based.
Series [7] is described as follows: Drug level in human hepatocytes treated with LY3023703 at 2 uM after 4 hrs by LC-MS/MS analysis. In kind it is ADME, cell-based, Hepatocyte.
Series [8] is described as follows: Drug level in Beagle dog plasma treated with LY3023703 at 300 to 600 mg/kg, po measured after 2 hrs post dose by LC/MS analysis. In kind it is ADME, organism-based, Canis lupus familiaris. Conditions: in vivo.
Series [9] is described as follows: Drug level in rat hepatocytes treated with LY3023703 at 2 uM after 4 hrs by LC-MS/MS analysis. In kind it is ADME, cell-based, Hepatocyte.
The nature of series [10]: In vivo drug level in human urine treated with LY3023703 by HPLC-MS analysis. In kind it is ADME, organism-based.
Series [11] is described as follows: Drug level in dog hepatocytes treated with 2-(Difluoromethyl)-N-(4-methyl-5-(4-(trifluoromethyl)-phenyl)-1H-imidazol-2-yl)-5-(pivalamidomethyl)nicotinamide at 2 uM after 4 hrs by LC-MS/MS analysis. In kind it is ADME, cell-based, Canis lupus familiaris, Hepatocyte.
Series [12] can be described thus: Drug level in human hepatocytes treated with 2-(Difluoromethyl)-N-(4-methyl-5-(4-(trifluoromethyl)-phenyl)-1H-imidazol-2-yl)-5-(pivalamidomethyl)nicotinamide at 2 uM after 4 hrs by LC-MS/MS analysis. In kind it is ADME, cell-based, Hepatocyte.
The nature of series [13]: Drug level in rat hepatocytes treated with 2-(Difluoromethyl)-N-(4-methyl-5-(4-(trifluoromethyl)-phenyl)-1H-imidazol-2-yl)-5-(pivalamidomethyl)nicotinamide at 2 uM after 4 hrs by LC-MS/MS analysis. In kind it is ADME, cell-based, Hepatocyte.
A short description of series [14]: Drug level in rat hepatocytes treated with 2-Chloro-N-(4-methyl-1H-imidazol-2-yl)-5-(pivalamidomethyl)benzamide at 2 uM after 4 hrs by LC-MS/MS analysis. In kind it is ADME, cell-based, Hepatocyte.
Series [15] in a line: Drug level in human hepatocytes treated with 2-Chloro-N-(4-methyl-1H-imidazol-2-yl)-5-(pivalamidomethyl)benzamide at 2 uM after 4 hrs by LC-MS/MS analysis. In kind it is ADME, cell-based, Hepatocyte.
Series [16] can be described thus: Drug level in human hepatocytes treated with 2 -Chloro-N-(4,5-dimethyl-1H-imidazol-2-yl)-5-(pivalamidomethyl)benzamide at 2 uM after 4 hrs by LC-MS/MS analysis. In kind it is ADME, cell-based, Hepatocyte.
Series [17] is described as follows: Drug level in rat hepatocytes treated with 2 -Chloro-N-(4,5-dimethyl-1H-imidazol-2-yl)-5-(pivalamidomethyl)benzamide at 2 uM after 4 hrs by LC-MS/MS analysis. In kind it is ADME, cell-based, Hepatocyte.
Series [18] can be described thus: Drug level in dog hepatocytes treated with LY3023703 at 2 uM after 4 hrs by LC-MS/MS analysis. In kind it is ADME, cell-based, Canis lupus familiaris, Hepatocyte.
Series [19] in a line: Drug metabolism in human hepatocytes assessed as 2-(2-chloro-5-(pivalamidomethyl)benzamido)-1H-imidazole-4-carboxylic acid formation at 2 uM after 4 hrs by LC-MS/MS analysis. In kind it is ADME, cell-based, Hepatocyte.
The nature of series [20]: Drug metabolism in rat hepatocytes assessed as 2-(2-chloro-5-(pivalamidomethyl)benzamido)-1H-imidazole-4-carboxylic acid formation at 2 uM after 4 hrs by LC-MS/MS analysis. In kind it is ADME, cell-based, Hepatocyte.
The nature of series [21]: Drug level in rat hepatocytes treated with 2-(2-Chloro-5-(pivalamidomethyl)benzamido)-N-phenyl-1Himidazole-4-carboxamide at 2 uM after 4 hrs by LC-MS/MS analysis. In kind it is ADME, cell-based, Hepatocyte.
A short description of series [22]: Drug level in human hepatocytes treated with 2-(2-Chloro-5-(pivalamidomethyl)benzamido)-N-phenyl-1Himidazole-4-carboxamide at 2 uM after 4 hrs by LC-MS/MS analysis. In kind it is ADME, cell-based, Hepatocyte.
Series [23] in a line: Drug level in human liver microsomes treated with 2-Chloro-N-(4-methyl-1H-imidazol-2-yl)-5-(pivalamidomethyl)benzamide at 2 uM after 0.5 hrs in presence of 1:1 ratio of unlabeled GSH and [glycine 13C2,15N]-labelled GSH by HPLC-MS analysis. In kind it is ADME, microsome. The essentials: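 Glutathione-trapping incubation in human liver microsomes fortified with GSH to capture reactive intermediates. Metabolites and GSH adducts were identified by MS.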
On the technique in general: Microsomes from liver hold many membrane-bound enzymes, among them those of drug oxidation.

Take `CC(C)(C)C(=O)NCc1ccc(Cl)c(C(=O)Nc2nc(O)c[nH]2)c1`: the Drug metabolism entry in series [1], in series [2], in series [3], in series [4] and in series [5] was “Metabolite_Detected” in each case.
For the compound `Cc1nc(NC(=O)c2cc(CNC(=O)C(C)CO)cnc2C(F)F)[nH]c1-c1ccc(C(F)(F)F)cc1` (configuration not stated), the Drug metabolism entry in series [6], in series [7], in series [8], in series [9] and in series [10] was “Metabolite_Detected” each time.
Turning to `Cc1nc(N[C@@H]2O[C@H](C(=O)O)[C@@H](O)[C@H](O)[C@H]2O)[nH]c1-c1ccc(C(F)(F)F)cc1`, the Drug metabolism entry in series [8] was “Metabolite_Detected”.
With `Cc1nc(N)[nH]c1-c1ccc(C(F)(F)F)cc1`, the Drug metabolism result in series [7], in [8] and in series [9] was “Metabolite_Detected” each time.
On to `CC(C)(C)C(=O)NCc1cnc(C(F)F)c(C(=O)NC(=N)N)c1`, for which the Drug metabolism entry in [11], in series [12] and in series [13] was “Metabolite_Detected” throughout.
For `CC(C)(C)C(=O)NCc1ccc(Cl)c(C(=O)NC(=N)N)c1`, the Drug metabolism entry in [14], in series [15], in series [1], in series [16], in series [17] and in series [5] was “Metabolite_Detected” throughout.
Take `C=C(C)C(=O)NCc1cnc(C(F)F)c(C(=O)Nc2nc(C)c(-c3ccc(C(F)(F)F)cc3)[nH]2)c1`: the Drug metabolism entry in [6] and in [9] was “Metabolite_Detected” in each case.
Turning to `CC(=O)Nc1nc(C)c(-c2ccc(C(F)(F)F)cc2)[nH]1`, the Drug metabolism result in series [8] is “Metabolite_Detected”.
As to `CC(C)(CO)C(=O)NCc1ccc(Cl)c(C(=O)Nc2ncc[nH]2)c1`, the Drug metabolism entry in [1], in series [2], in series [3], in series [4] and in series [5] was “Metabolite_Detected” throughout.
As to `CC(C)(C)C(=O)NCc1ccc(Cl)c(C(=O)NC2=NC(O)C(O)N2)c1` (configuration not stated), the Drug metabolism entry in series [2], in [3], in series [4] and in series [5] was “Metabolite_Detected” throughout.
In the case of `Cc1nc(NC(=O)c2cc(CNC(=O)C(C)(C)O)cnc2C(F)F)[nH]c1-c1ccc(C(F)(F)F)cc1`, the Drug metabolism entry in series [6], in [7], in series [8], in series [9], in [18] and in series [10] was “Metabolite_Detected” in each case.
On to `CC(C)(C)C(=O)NCc1ccc(Cl)c(C(=O)Nc2nc(CO)c[nH]2)c1`, for which the Drug metabolism result in [14], in series [15], in series [19] and in series [20] was “Metabolite_Detected” throughout.
On to `CC(C)(CO)C(=O)NCc1ccc(Cl)c(C(=O)Nc2nc(C(=O)Nc3ccccc3)c[nH]2)c1`, for which the Drug metabolism entry in series [21] and in [22] was “Metabolite_Detected” throughout.
Consider `Cc1nc(NC(=O)c2cc(CNC(=O)C(C)(C)CO)ccc2Cl)[nH]c1C`, for which the Drug metabolism entry in [16] and in [17] was “Metabolite_Detected” throughout.
As for `Cc1nc(NC(=O)c2cc(CNC(=O)C(C)(C)CO)cnc2C(F)F)[nH]c1-c1ccc(C(F)(F)F)cc1`, the Drug metabolism result in [11], in series [12] and in series [13] was “Metabolite_Detected” throughout.
Turning to `Cc1c[nH]c(NC(=O)c2cc(CNC(=O)C(C)(C)CO)ccc2Cl)n1`, the Drug metabolism result in series [14] and in [15] was “Metabolite_Detected” in each case.
Consider `CC(C)(C)C(=O)NCc1ccc(Cl)c(C(=O)Nc2nc(CSC[C@H](N)C(=O)NCC(=O)O)c[nH]2)c1`, for which the Drug metabolism result in series [23] is given as “Metabolite_Detected”.
Take `Cc1[nH]c(NC(=O)c2cc(CNC(=O)C(C)(C)C)ccc2Cl)nc1CO`: the Drug metabolism result in series [16] and in [17] was “Metabolite_Detected” in each case.
For the compound `CC(C)(C)C(=O)NCc1ccc(Cl)c(C(=O)O)c1`, the Drug metabolism entry in series [21] and in series [22] was “Metabolite_Detected” each time.
On to `CC(C)(C)C(=O)NCc1cnc(C(F)F)c(C(=O)Nc2nc(CO)c(-c3ccc(C(F)(F)F)cc3)[nH]2)c1`, for which the Drug metabolism entry in [11] is given as “Metabolite_Detected”.
`CC(C)(C)C(=O)NCc1ccc(Cl)c(C(=O)Nc2nc(CSC[C@H](NC(=O)CC[C@H](N)C(=O)O)C(=O)NCC(=O)O)c[nH]2)c1`: the Drug metabolism entry in [23] is reported as “Metabolite_Detected”.
With `Cc1nc(NC(=O)c2cc(CN)cnc2C(F)F)[nH]c1-c1ccc(C(F)(F)F)cc1`, the Drug metabolism result in [10] is “Metabolite_Detected”.
As to `CC(C)(CO)C(=O)NCc1ccc(Cl)c(C(=O)NC(=N)N)c1`, the Drug metabolism entry in series [5] is on record as “Metabolite_Detected”.
With `CC(C)C(=O)NCc1cnc(C(F)F)c(C(=O)NC(=N)N)c1`, the Drug metabolism result in series [7], in series [9], in series [18] and in [10] was “Metabolite_Detected” each time.
